Reference: ChEMBL document CHEMBL2401641, “Design and synthesis of N-alkyldeoxynojirimycin derivatives with improved metabolic stability as inhibitors of BVDV and Tacaribe virus” (Bioorg Med Chem Lett, 2013)

Key:
[1] = tested on: Bovine viral diarrhea virus 1; experiment: Antiviral activity against Bovine viral diarrhea virus infected in MDBK cells assessed as reduction in viral yield after 3 days by neutral-red staining-based microscopic analysis; assay type: functional, organism-based; conditions: Bovine viral diarrhea virus isolates and strains, 72 h
In short: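 BVDV titers from treated infected cultures were determined by standard virus yield reduction assay in MDBK cells, and EC50 was derived.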

[2] = Cytotoxicity against MDBK cells by MTT assay; assay type: cell-based, Bos taurus; conditions: cattle
[3] = Metabolic stability in mouse liver microsomes assessed as compound remaining at 2 uM after 60 mins in presence of NADPH; assay type: ADME, Microsome; conditions: read-out: Stability
In short: (§1)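 Liver microsomes at 0.5mg/ml incubated at 37°C with test compound at 2μM in the presence of 1mM NADPH. Percent of parent compound remaining measured at 60 min. Run by a contract lab.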

[4] = Metabolic stability in rat liver microsomes assessed as compound remaining at 2 uM after 60 mins in presence of NADPH; assay type: ADME, Microsome; conditions: read-out: Stability; in short: as §1
[5] = Metabolic stability in human liver microsomes assessed as compound remaining at 2 uM after 60 mins in presence of NADPH; assay type: ADME, Microsome; conditions: read-out: Stability; in short: as §1
Tacaribe virus = experiment: Antiviral activity against Tacaribe virus infected in human Huh7.5 cells assessed as reduction in viral yield after 3 days by neutral-red staining-based microscopic analysis; assay type: functional, organism-based; conditions: Mammarenavirus tacaribeense, Huh-7, 72 h
In short: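 Huh7 cells infected with Tacaribe virus at MOI 0.01. Compounds were added immediately after virus incubation at 0.01 to 100 μM. Progeny titers were determined by standard virus yield reduction assay in Vero cells, and EC50 was derived.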

[6] = Cytotoxicity against human Huh7.5 cells by MTT assay; assay type: cell-based, Huh-7

Row | SMILES | EC50 [1] [µM] | CC50 [2] [µM] | remaining at 1 h, 2 µM [3] [%] | remaining at 1 h, 2 µM [4] [%] | remaining at 1 h, 2 µM [5] [%] | EC50 (Tacaribe virus) [µM] | CC50 [6] [µM]
1 | O=C1OC[C@H](c2ccccc2)N1CCCCCCN1C[C@H](O)[C@@H](O)[C@H](O)[C@H]1CO | 0.8 | > 500 | – | – | – | – | –
2 | CC(C)(C)S(=O)(=O)N(CCCCCCN1C[C@H](O)[C@@H](O)[C@H](O)[C@H]1CO)C1CCCCC1 | 0.31 | > 500 | 65.4 | 12.1 | 50.2 | 0.4 | > 500
3 | O=C1OC[C@@H](c2ccccc2)N1CCCCCCN1C[C@H](O)[C@@H](O)[C@H](O)[C@H]1CO | 3.5 | > 500 | – | – | – | – | –
4 | O=c1oc2ccccc2n1CCCCCCN1C[C@H](O)[C@@H](O)[C@H](O)[C@H]1CO | 0.4 | > 500 | 86.7 | 86.9 | 101 | 0.4 | > 500
5 | CC(C)(C)C(=O)N(CCCCCCN1C[C@H](O)[C@@H](O)[C@H](O)[C@H]1CO)C1CCCCC1 | – | > 500 | 58.6 | 26.9 | 41.6 | – | –
6 | O=C(c1cc(F)c(F)cc1F)N(CCCCCCN1C[C@H](O)[C@@H](O)[C@H](O)[C@H]1CO)C1CCCCC1 | 0.27 | > 500 | – | – | – | 0.6 | > 500
7 | O=S(=O)(c1ccccc1)N(CCCCCCN1C[C@H](O)[C@@H](O)[C@H](O)[C@H]1CO)C1CCCCC1 | 0.5 | 200 | 42.8 | 3.83 | 13 | 1.6 | 280
8 | NC(=O)N(CCCCCCN1C[C@H](O)[C@@H](O)[C@H](O)[C@H]1CO)C1CCCCC1 | 14.2 | > 500 | – | – | – | 100 | > 500
9 | CCCNC(=O)N(CCCCCCN1C[C@H](O)[C@@H](O)[C@H](O)[C@H]1CO)C1CCCCC1 | 15.8 | > 500 | – | – | – | 25 | > 500
10 | CC(C)OP(=O)(OC(C)C)N(CCCCCCN1C[C@H](O)[C@@H](O)[C@H](O)[C@H]1CO)C1CCCCC1 | 3.4 | > 500 | – | – | – | 0.3 | 310
11 | CS(=O)(=O)N(CCCCCCN1C[C@H](O)[C@@H](O)[C@H](O)[C@H]1CO)C1CCCCC1 | 0.2 | > 500 | 86.9 | 65.7 | 95.5 | 0.7 | > 500
12 | O=C(c1ccccc1)N(CCCCCCN1C[C@H](O)[C@@H](O)[C@H](O)[C@H]1CO)C1CCCCC1 | 0.32 | > 500 | 97.4 | 77.4 | 82.6 | 0.6 | > 500
13 | CC(C)(C)C(=O)N(CCCCCCN1C[C@H](O)[C@@H](O)[C@H](O)[C@H]1CO)c1ccc(F)cc1F | – | – | 55.3 | 21.6 | 36.1 | – | –
14 | CC(C)(C)NC(=O)N(CCCCCCN1C[C@H](O)[C@@H](O)[C@H](O)[C@H]1CO)C1CCCCC1 | 0.25 | > 500 | 87.6 | 92.8 | 93.6 | 0.74 | > 500
